Values after ≈ are worked out from the molar mass of the structure shown. Active and inactive are the calls of the source. No cut-off for these calls is given here.
Key:
[1] = Selectivity index, ratio of GIC50 for mouse RAW264.7 cells to MIC for Mycobacterium tuberculosis H37Rv; assay type: toxicity; conditions: read-out: Selectivity Index
How it was run: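 Cytotoxicity was measured in mouse macrophage RAW264.7 cells by resazurin viability readout. GIC50 was interpolated at 50% viability versus untreated control. SI = GIC50 divided by the M. tuberculosis MIC from the agar spot assay.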

[2] = Binding affinity to 192 base-pair fragment HexB 5-TTATAA-3 (unknown origin) at 5 to 10 uM after 30 mins by DNaSeI footprinting assay
How it was run: (§1)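 Radiolabelled HexB fragment in 10 mM Tris–HCl pH 7.5 with 0.1 mM EDTA, mixed with ligand in 10 mM Tris–HCl pH 7.5 with 10 mM NaCl. Equilibrated 30 min at room temperature, then DNase I in 20 mM NaCl, 2 mM MgCl₂, 2 mM MnCl₂ for 1 min. Heated 100 °C 3 min, resolved on 8% denaturing polyacrylamide gels, phosphorimaged. GA purine markers and no-ligand control lanes included.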

[3] = Binding affinity to 192 base-pair fragment HexB (unknown origin) at 1 to 10 uM after 30 mins by DNaSeI footprinting assay; how it was run: as §1
[4] = tested on: Mycobacterium tuberculosis; experiment: Antimycobacterial activity against Mycobacterium tuberculosis H37Rv after 7 days; assay type: functional; conditions: 168 h
How it was run: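 HT-SPOTi agar growth inhibition in 96-well format. Serially diluted DMSO solutions were mixed into Middlebrook 7H10 agar (kept at 55 °C) with 0.05% glycerol and 10% OADC. Controls were DMSO-only wells and isoniazid. Each well received 2×10³ CFU of culture (pre-grown rolling at 2 rpm or standing, 37 °C). Plates ran 7 days at 37 °C. MIC = lowest concentration with no visible growth.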

[5] = Binding affinity to 192 base-pair fragment HexB 5-CAATTG-3 (unknown origin) at 5 to 10 uM after 30 mins by DNaSeI footprinting assay; how it was run: as §1
[6] = Binding affinity to 192 base-pair fragment HexB (unknown origin) at 5 to 10 uM after 30 mins by DNaSeI footprinting assay; how it was run: as §1
[7] = tested on: unidentified; experiment: Binding affinity to 192 base-pair fragment HexB 5-TAATTA-3 (unknown origin) at 5 to 10 uM after 30 mins by DNaSeI footprinting assay; how it was run: as §1
[8] = Cytotoxicity against mouse RAW264.7 cells; assay type: cell-based
How it was run: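 RAW264.7 mouse macrophages assessed by resazurin viability assay. GIC50 interpolated at 50% viability versus control.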

[9] = Binding affinity to 5'-ACVHA-3' (V= A or G or C; H= C or T or A) (unknown origin) at 2 uM after 45 mins by ethidium bromide assay
How it was run: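 Hairpin oligonucleotides from a 512-member five-bp library at 1 µM base pairs final with 4.4 µM ethidium bromide in 0.1 M Tris–HCl, 0.1 M NaCl, pH 8. Fluorescence read after 15 min at room temperature (ex 545, em 595 nm). Ligand added at 2 µM final (DMSO), read again after 45 min. Triplicates; % fluorescence reduction relative to no-drug and no-DNA controls.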

[10] = tested on: unidentified; experiment: Binding affinity to 192 base-pair fragment HexB 5-AATATT-3 (unknown origin) at 1 to 10 uM after 30 mins by DNaSeI footprinting assay; how it was run: as §1
[11] = tested on: unidentified; experiment: Binding affinity to 192 base-pair fragment HexB 5-ACATAT-3 (unknown origin) at 1 to 10 uM after 30 mins by DNaSeI footprinting assay; how it was run: as §1
[12] = Binding affinity to 192 base-pair fragment HexB 5-ATTAAT-3 (unknown origin) at 1 to 10 uM after 30 mins by DNaSeI footprinting assay; how it was run: as §1

Cn1cc(NC(=O)c2cc(NC(=O)c3cc(NC=O)cn3C)cn2C)cc1C(=O)NCCC(=N)N [STALLIMYCIN]
selectivity ratio [1]: 2
Activity [2]: Active
Activity [3]: Active
MIC [4]: 31.2 µg/mL (≈ 64.9 µM)
Activity [5]: Active
Activity [6]: Active
Activity [7]: Active
GI50 [8]: 62.5 µg/mL (≈ 130 µM)

Cc1nc(-c2ccsc2)sc1C(=O)Nc1cc(C(=O)Nc2cc(C(=O)NCCCN(C)C)n(C)c2)n(C)c1
selectivity ratio [1]: 0.25
MIC [4]: 250 µg/mL (≈ 451 µM)
GI50 [8]: 62.5 µg/mL (≈ 113 µM)

CC(=O)Nc1cccc(-c2ccc(C(=O)Nc3cc(C(=O)Nc4cc(C(=O)NCCCN(C)C)n(C)c4)n(C)c3)o2)c1
selectivity ratio [1]: 4
MIC [4]: 125 µg/mL (≈ 218 µM)
GI50 [8]: 500 µg/mL (≈ 872 µM)

Cc1nc(-c2cnn(C)c2)sc1C(=O)Nc1cc(C(=O)Nc2cc(C(=O)NCCCN(C)C)n(C)c2)n(C)c1
selectivity ratio [1]: 8
Activity [3]: Active
MIC [4]: 31.2 µg/mL (≈ 56.6 µM)
Activity [9]: Active
Activity [6]: Active
Activity [10]: Active
Activity [11]: Active
Activity [12]: Active
GI50 [8]: 250 µg/mL (≈ 453 µM)

CC(=O)Nc1ccc(-c2cc(C(=O)Nc3cc(C(=O)Nc4cc(C(=O)NCCCN(C)C)n(C)c4)n(C)c3)n(C)c2)cc1
selectivity ratio [1]: 4
MIC [4]: 125 µg/mL (≈ 213 µM)
GI50 [8]: 500 µg/mL (≈ 852 µM)

CC(=O)Nc1ccc(-c2ccc(C(=O)Nc3cc(C(=O)Nc4cc(C(=O)NCCCN(C)C)n(C)c4)n(C)c3)o2)cc1
selectivity ratio [1]: 2
MIC [4]: 125 µg/mL (≈ 218 µM)
GI50 [8]: 250 µg/mL (≈ 436 µM)

CC(=O)Nc1ccc(-c2csc(C(=O)Nc3cc(C(=O)Nc4cc(C(=O)NCCCN(C)C)n(C)c4)n(C)c3)c2)cc1
selectivity ratio [1]: 1
MIC [4]: 62.5 µg/mL (≈ 106 µM)
GI50 [8]: 62.5 µg/mL (≈ 106 µM)

CO[C@H]1/C=C/O[C@@]2(C)Oc3c(C)c(O)c4c(O)c(c(/C=N/N5CCN(C)CC5)c(O)c4c3C2=O)NC(=O)/C(C)=C\C=C\[C@H](C)[C@H](O)[C@@H](C)[C@@H](O)[C@@H](C)[C@H](OC(C)=O)[C@@H]1C [RIFAMPIN]
selectivity ratio [1]: 14000
MIC [4]: 0.05 µg/mL (≈ 0.0608 µM)
GI50 [8]: 700 µg/mL (≈ 851 µM)

NNC(=O)c1ccncc1 [ISONIAZID]
selectivity ratio [1]: 60000
MIC [4]: 0.05 µg/mL (≈ 0.365 µM)
GI50 [8]: 3000 µg/mL (≈ 21900 µM)

— ChEMBL document CHEMBL3588772, “Synthesis, anti-mycobacterial activity and DNA sequence-selectivity of a library of biaryl-motifs containing polyamides” (Bioorg Med Chem, 2015)
